# DAGLB inhibitor: blocks human DAGLB lipase activity; Q8NCG7; HEK293T DAGLB membrane lysate, EnzChek fluorogenic substrate; inhibition, % at 5.17 µM; 340,000 tested, 0.059% active; AID 504411; in the data active means inhibition above about 34%;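 further: 0% = enzyme with vehicle and 100% = wells lacking enzyme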
# HTR5A inv ctr: counter-screen for OPRM1-OPRD1 inverse agonists: human HTR5A inverse agonism | 340,000 tested, 0.083% active | HTR5A cell line, luminescence | inhibition, % at 9.3 µM | AID 504634; in the data active means inhibition mostly above about 23%, no sharp cut-off; inactive means mostly below about 18%;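 further: 0% = cells with DMSO and 100% = no-cell wells with DMSO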
# Target sequence (P47898 whole entry, looked up): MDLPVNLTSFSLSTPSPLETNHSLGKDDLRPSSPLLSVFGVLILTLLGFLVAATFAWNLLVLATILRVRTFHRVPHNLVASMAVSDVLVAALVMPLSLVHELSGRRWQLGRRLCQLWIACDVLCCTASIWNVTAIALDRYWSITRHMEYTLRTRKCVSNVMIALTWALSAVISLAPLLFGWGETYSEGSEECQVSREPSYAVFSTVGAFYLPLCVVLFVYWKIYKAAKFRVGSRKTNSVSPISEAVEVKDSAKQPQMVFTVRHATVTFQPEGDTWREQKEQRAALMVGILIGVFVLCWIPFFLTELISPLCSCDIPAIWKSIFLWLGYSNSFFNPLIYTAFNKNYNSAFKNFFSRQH
# Arr AP2 block: human beta-arrestin and AP2 interaction inhibition. FITC-arrestin peptide / GST-AP2 beads, flow cytometry; AP2 beta2 appendage carries R879A mutation. inhibition, % at 10 µM. 340,000 tested, 0.31% active. AID 504490;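 active means inhibition above a set limit, near 3 SD of compounds lacking own fluorescence, cut at about 54% in these data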;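 further: plate controls were DMSO wells for no effect and 5 µM unlabelled arrestin peptide for full effect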
#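 System: GST-tagged AP2 beta2-adaptin appendage (R879A) on 4 µm glutathione beads / Reagent: FITC-arrestin peptide, 50 nM / Detection: HyperCyt-sampled flow cytometry, FL1 channel, ex 488/em 535 nm / Timing: 12 min plus 1 h, RT / Buffer or medium: PBS plus Tween 20 (0.05%) and BSA (0.1%)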
# OPRM1-OPRD1 ag: OPRM1-OPRD1 heterodimerization agonism. P35372+P41143. cells, luminescence. activation, % at 9.3 µM. 340,000 tested, 0.3% active. AID 504326; in the data active means activation above about 18%;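 further: 0% = vehicle-treated cells and 100% = reference agonist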
# OPRM1-OPRD1 inv: mu-delta opioid heterodimer inverse agonism | P35372+P41143 | cell-based MOR-DOR heterodimer luminescence | inhibition, % at 9.3 µM | 340,000 tested, 0.21% active | AID 504357; in the data active means inhibition above about 22%, passing the limit was not always enough;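 further: 0% = cells with DMSO and 100% = wells without cells with DMSO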
# HTR5A ag: HTR5A agonism, opioid heterodimer counter-screen; P47898; HTR5A agonist assay, luminescence, cell-based; activation, % at 9.3 µM; 340,000 tested, 0.61% active; in the data active means activation mostly above about 9.5%, no sharp cut-off; inactive means mostly below about 7.6%;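 further: 0% = cells with vehicle only and 100% = reference agonist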
# An asterisk follows results filed as active; . = not tested or not shown. An excerpt weighted towards active compounds, which were near 1.4% of everything screened.
SMILES,DAGLB inhibitor,HTR5A inv ctr,Arr AP2 block,OPRM1-OPRD1 ag,OPRM1-OPRD1 inv,HTR5A ag
CS(=O)(=O)c1sc(C#N)c2c1C(=O)CC(c1ccccc1)C2 (stereo unspecified),-13,14,6,-7,35*,-7
CSc1ncccc1C(=O)OCC(=O)NCc1ccccc1,-2,12,-8,-3,12,13*
O=C(COc1ccc(Cl)cc1Br)Nc1cccc(S(=O)(=O)N2CCCC2)c1,-3,-8,8,4,-17,14*
CN(C)CCCN(C(=O)c1ccc(S(=O)(=O)N(C)C)cc1)c1nc2cc3c(cc2s1)OCO3,0,-5,6,-3,17,2
Cn1c(-c2ccccc2)c(C(=O)CCl)c2ccccc21,2,-123,12,42*,-233,44*
COc1cccc(CNC(=O)C2CCC(=O)N(CCc3cccc(F)c3)C2)c1 (stereo unspecified),1,5,29,-2,8,1
Cc1ccc2nc(-c3ccccc3)cc(C(=O)Nc3cccnc3)c2c1,-6,-27,-3,8,-30,13*
COc1cccc(C(=O)O/N=C(\N)c2ccc([N+](=O)[O-])cc2)c1OC,-4,-16,8,14,-78,13*
O=C(O)CCc1ccc(-c2ccccc2)n1Cc1ccco1,7,-7,13,0,-1,9.7*
COc1ccc(C(C(=O)NC2CCCCC2)N(C(=O)CCl)c2ccc(C)cc2)cc1 (stereo unspecified),6,-82,-2,24*,-143,31*
c1ccc(CN2CCN(c3ncnc4c3[nH]c3ccccc34)CC2)cc1,-3,15,-4,5,-30,1
CCn1c2ccccc2c2cc(NC(=O)N3CCCCC3)ccc21,2,.,.,.,.,.
CC1=CC(C)(C)NC(=S)N1c1ccc(N(C)C)cc1,1,-6,3,-2,8,2
COc1ccc(C(CNC(=O)c2ccc(S(=O)(=O)Nc3ccc(F)cc3)cc2)N(C)C)cc1 (stereo unspecified),-1,10,17,-1,6,3
Cc1nnc(-c2ccccc2)nc1N(C)C,-1,10,3,-2,8,11*
CC(C)Cn1cnc2c(SCc3ccccc3)nc(N)nc21,-1,6,27,-1,7,-1
Cc1ccccc1NC(=S)NCc1ccccc1,0,6,4,0,-2,-2
CC1(C(=O)NC(=S)NNC(=O)c2ccncc2)CCCCC1,1,32*,-3,-6,36*,-9
COc1cccc(NC(=O)CSc2nnc(-c3cccs3)n2C)c1,0,-37,-2,-3,17,10*
CCOC(=O)c1ccc(N=c2sc(C(=O)OC)cc(=O)n2Cc2ccco2)cc1,-2,-3,3,0,-3,14*
CC1(C)CC(=O)C=C(c2ccc(-c3cnn(Cc4ccccc4)c3)cc2)C1=O,1,.,.,.,.,.
O[C@H]1C[C@H](c2ccc(Cl)cc2)N(Cc2cccs2)C[C@@H]1n1cc(-c2ccc(F)cc2)nn1,-2,.,.,.,.,.
CCCCNCCS(=O)(=O)NCc1ccc(OC)cc1,1,-16,24,0,-1,4
COc1cccc(CNCCc2c[nH]c3ccccc23)c1OCc1ccc(F)cc1,3,-14,-12,13,-79,2
Cn1c(-c2c(N)n(CCCc3ccccc3)c3nc4ccccc4nc23)nc2ccccc21,-5,3,14,58*,-313,1
O=C(CSc1nc2ccccc2c(=O)[nH]1)c1ccc(O)c(O)c1,16,10,7,0,2,6
CCN1C(=O)C(CC(=O)Nc2ccc(F)cc2)N(Cc2ccco2)C1=S (stereo unspecified),-4,6,24,-3,13,-3
C=CC(=O)Nc1cccc(Nc2nc(N[C@H]3CC[C@H](N(C)C)CC3)nc3c2ncn3C(C)C)c1,-2,7,32,36*,-196,-3
COc1ccc(NC(=O)c2sc(NC(=O)COc3ccccc3)nc2C)cc1,1,-37,2,-1,8,0

# High-throughput results from PubChem.
